The list is not random: actives were taken first. Their share in the collection is about 1.6%.
HNF4A DNA FP: change in binding of human HNF4A to DNA, primary screen, biochemical, fluorescence polarization, FITC-DNA. activity change, % at 10 µM. Hepatocyte nuclear factor 4-alpha (Homo sapiens), P41235. AID 1224865, 2016. hit rate 0.3% among 360,000. 1 h; in the data active = activity change above about 30%, passing the limit was not always enough
PKA-R1A activ: activators of PKA-R1A holoenzyme, primary screen, biochemical, fluorescence polarization, Cy5-IP20, bovine R1A, mouse PKAc | PKA-R1A dissociation; scaled: DMSO 0%, 113 µM cGMP 100% | hit rate 0.083% among 340,000 | activation, % at 11.4 µM | cAMP-dependent protein kinase type I-alpha regulatory subunit (Bos taurus) + …;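 active = percent activation above the mean of all tested compounds plus 3 SD, cut at about 19% in these data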;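 note: higher means more PKAc released from R1A so a rise in polarization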
CSN inh: inhibitors of CSN-mediated cullin deneddylation, primary screen, biochemical, fluorescence polarization, uHTS; hit rate 0.38% among 360,000; COP9 signalosome complex subunit 5 (Homo sapiens), Q92905; Purified CSN, SCF-Nedd8-OG deneddylation; inhibition, % at 12.5 µM;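 active = pattern-corrected inhibition above about 35%, with an unprinted fluorescence ratio check between 0.5 and 1.5, limit read from the data, passing the limit was not always enough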
Target sequence (Q92905 whole entry, looked up, one chain of several): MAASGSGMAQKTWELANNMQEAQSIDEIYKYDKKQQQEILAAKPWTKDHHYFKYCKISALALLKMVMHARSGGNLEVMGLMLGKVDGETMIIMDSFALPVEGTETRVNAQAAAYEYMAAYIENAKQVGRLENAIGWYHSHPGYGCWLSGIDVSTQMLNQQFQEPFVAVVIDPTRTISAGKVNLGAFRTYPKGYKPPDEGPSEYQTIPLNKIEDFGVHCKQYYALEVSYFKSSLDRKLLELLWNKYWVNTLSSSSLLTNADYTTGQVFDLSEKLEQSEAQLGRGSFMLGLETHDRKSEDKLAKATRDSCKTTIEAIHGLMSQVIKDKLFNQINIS
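Detection – fluorescence polarization · System – HEK293T-derived human Csn5 enzyme · Controls – substrate-only high control, full reaction low control · Timing – 90 min, room temperature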
PKA-R2B activ: activators of PKA-R2B holoenzyme, primary screen, biochemical, fluorescence polarization, Cy5-IP20, human | activation, % at 11.4 µM | PKA-R2B holoenzyme dissociation; R2B truncated from residue 108, S112A mutant; 0% DMSO only, 100% 113 µM cGMP | hit rate 0.079% among 340,000 | cAMP-dependent protein kinase catalytic subunit beta (Homo sapiens) + cAMP-dependent …;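 active = activation above a cutoff set at the mean over all compounds plus 3 SD, cut at about 18% in these data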;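 note: higher means more holoenzyme dissociation and a rise in polarization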
TPT1 inhibitor: Candida albicans TPT1 enzyme inhibitors, primary screen, biochemical, fluorescence polarization; tRNA 2'-phosphotransferase TPT1 (Candida albicans SC5314); recombinant caTPT1, FP RNA substrate dephosphorylation; inhibition, % at 5 µM; hit rate 0.81% among 300,000;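 active = inhibition above the mean of all tested compounds plus 3 SD, set per screening campaign, cut at about 24% in these data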
Rpn11 inh: Rpn11 (PSMD14) deubiquitinase inhibitors, primary screen, biochemical, fluorescence polarization, uHTS; 26S proteasome non-ATPase regulatory subunit 14 (Homo sapiens), O00487; human 26S proteasome, Ub4-pepOG fluorescence polarization; 20S core pre-blocked with epoxomicin; calls only at 20 µM; hit rate 0.59% among 360,000; AID 588493, 2011;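 active = inhibition at 20 µM, scaled to each plate's controls, above about 33%, limit read from the data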
caTPT1 confirm: Candida albicans TPT1 inhibitors, confirmation, biochemical, fluorescence polarization, triplicate; hit rate 74% among 2,400; recombinant caTPT1, RNase T1 coupled; inhibition, % at 5 µM; shares compounds with TPT1 inhibitor;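 active = inhibition above the primary screen limit, the mean inhibition of all tested compounds plus 3 SD, cut at about 25% in these data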
RNase T1 counter: RNase T1 inhibitors, counter-screen for TPT1 inhibitor project, biochemical, fluorescence polarization; shares compounds with TPT1 inhibitor; RNase T1 cleavage, 1536-well; inhibition, % at 5 µM; hit rate 83% among 2,400; AID 2153, 2009;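 active = inhibition above the solvent-only control well mean plus 3 SD, limit set per screening run, cut at about 23% in these data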;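 note: inhibitors block cleavage so intact labeled substrate keeps polarization high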
Target sequence (P00651 whole entry, looked up): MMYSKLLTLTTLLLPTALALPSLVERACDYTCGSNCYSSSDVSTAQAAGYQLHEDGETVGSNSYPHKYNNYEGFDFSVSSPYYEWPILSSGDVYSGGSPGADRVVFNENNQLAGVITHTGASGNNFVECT
Rpn11 inh conf: Rpn11 (PSMD14) deubiquitinase inhibitors, confirmation, biochemical, fluorescence polarization, single concentration; shares compounds with Rpn11 inh; purified human 26S proteasome, Ub4-pepOG fluorescence polarization; proteasome pretreated with epoxomicin; inhibition, % at 20 µM; hit rate 29% among 1,900
MMP-2 inh: MMP-2 enzyme inhibition, confirmation, counter-screen for RPN11 inhibitor project, biochemical, fluorescence, single concentration; shares compounds with Rpn11 inh; recombinant MMP-2, FRET peptide cleavage fluorescence; inhibition, % at 20 µM; hit rate 4% among 1,900; AID 602330, 2012;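 note: human MMP-2 activated beforehand with APMA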
Thrombin FP: bovine thrombin protease inhibition, confirmation, counter-screen for Rpn11 inhibitor project, biochemical, fluorescence polarization, single concentration | hit rate 13% among 1,900 | bovine thrombin cleavage of Ub4-pepOG | shares compounds with Rpn11 inh | inhibition, % at 20 µM;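 active = mean inhibition at least 40% at 20 µM, or signal 3 deviations below plate average, so some actives read negative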
Of the large screens only hits and unclear results are named; the others gave an inactive call (follow-up assays come after a bar, where shown). Cut-off read from the data, not from the text of the source, unless noted: active = inhibition above about 40%; inactive = the rest.

Cc1sc2nc(CSC(C)C(=O)Nc3ccc(C#N)cc3)[nH]c(=O)c2c1C (stereo unspecified)	TPT1 inhibitor 29, Rpn11 inh active | caTPT1 confirm 38 | RNase T1 counter 49 | Rpn11 inh conf inactive | MMP-2 inh inactive | Thrombin FP inactive
O=[N+]([O-])c1ccc(N/N=C/c2cccc(O)c2)cc1	TPT1 inhibitor 45, Rpn11 inh active | caTPT1 confirm 55 | RNase T1 counter 66 | Rpn11 inh conf inactive | MMP-2 inh inactive | Thrombin FP inactive
Cc1sc2nc(CSCC(=O)Nc3ccccc3C#N)[nH]c(=O)c2c1C	TPT1 inhibitor 37, Rpn11 inh active | caTPT1 confirm 47 | RNase T1 counter 61 | Rpn11 inh conf 46 | MMP-2 inh inactive | Thrombin FP inactive
Cc1c(O)ccc(/C(Cc2ccc3ccccc3n2)=N\N)c1O	TPT1 inhibitor 29, Rpn11 inh active | caTPT1 confirm 36 | RNase T1 counter 47 | Rpn11 inh conf inactive | MMP-2 inh inactive | Thrombin FP inactive
CC(=O)Nc1ccc(S(=O)(=O)N[C@@H](C)C(=O)OCC(=O)NC2CCCC2)cc1	none (no result: TPT1 inhibitor)
CC(/C=C1\SC(=S)N(CCC(=O)Nc2cccc(C(=O)O)c2)C1=O)=C\c1ccccc1	TPT1 inhibitor 25, Rpn11 inh active | caTPT1 confirm 43 | RNase T1 counter 56 | Rpn11 inh conf 122 | MMP-2 inh inactive | Thrombin FP inactive
CN(C)CCCN(C(=O)c1cc2cc([N+](=O)[O-])ccc2s1)c1nc2cc3c(cc2s1)OCCO3	none
c1cc(Nc2cccc3nccnc23)c2nccnc2c1	TPT1 inhibitor 25, Rpn11 inh active | caTPT1 confirm 25 | RNase T1 counter 35 | Rpn11 inh conf inactive | MMP-2 inh inactive | Thrombin FP inactive
O=C(CSc1nc2cc(Cl)ccc2s1)c1cc2ccccc2o1	TPT1 inhibitor 78, Rpn11 inh active | caTPT1 confirm inactive | RNase T1 counter 27 | Rpn11 inh conf 45 | MMP-2 inh inactive | Thrombin FP inactive
CC(C)c1ccc(Oc2cccc3c2S(=O)(=O)N(C2CCCC2)CC(COCc2ccccc2)O3)cc1 (stereo unspecified)	none (no result: TPT1 inhibitor)
CCN1CCN(S(=O)(=O)c2ccc(C(=O)Nc3sc4c(c3C(N)=O)CCN(CC)C4)cc2)CC1	TPT1 inhibitor 96, Rpn11 inh active | caTPT1 confirm 115 | RNase T1 counter 118 | Rpn11 inh conf inactive | MMP-2 inh inactive | Thrombin FP inactive
Cc1cc(N=Nc2ccccc2C(=O)O)c(C)c(C)c1O	HNF4A DNA FP 32, TPT1 inhibitor 41, Rpn11 inh active | caTPT1 confirm 42 | RNase T1 counter 60 | Rpn11 inh conf 69 | MMP-2 inh inactive | Thrombin FP 48
Cc1cccc(N=C2NC(=O)/C(=C/c3cccs3)S2)c1	none
COc1cc(C(C)=O)ccc1OCC(O)CN1CCN(c2ccc(C)c(C)c2)CC1 (stereo unspecified)	none
C[n+]1c(/C=C/c2ccc(O)cc2)ccc2ccccc21	none
O=C1C2C(C(=O)N1Cc1ccco1)C1C=CC2C12CC2 (stereo unspecified)	none
N#CCC(=O)NCCCc1ccccc1	none
Cc1cccc(NC(=O)CSc2ccc(C(N)=O)cc2[N+](=O)[O-])c1C	none
O=C(NCCN1CCOCC1)c1ccc2c(c1)N(Cc1c(F)cccc1Cl)C(=O)c1ccccc1S2	none
C=CCOc1ccc(C(=O)Nc2ccccc2C(=O)NCc2cccnc2)cc1	none
CCC1(CC)NC(=O)N(CC(=O)OC(C)C(=O)Nc2ccc(S(N)(=O)=O)cc2)C1=O (stereo unspecified)	none (no result: TPT1 inhibitor)
O=C(O)c1ccccc1C=NNc1ccc([N+](=O)[O-])cn1	none (no result: TPT1 inhibitor)
Cc1ccc(C2C3=C(CC(C)(C)CC3=O)OC3=C2C(=O)CC(C)(C)C3)cc1	none
CCOc1ncccc1C(=O)Nc1cccc(S(=O)(=O)N2CCOCC2)c1	none (no result: TPT1 inhibitor)
CC[N+]1(C)CC2CCC(C)(C1)C2(C)C (stereo unspecified)	none (no result: TPT1 inhibitor)
CCOC(=O)Cc1csc(NC(=O)c2sc3nc4ccc(C)cc4cc3c2N)n1	HNF4A DNA FP 38, TPT1 inhibitor 26, Rpn11 inh active | caTPT1 confirm 51 | RNase T1 counter 62 | Rpn11 inh conf 77 | MMP-2 inh inactive | Thrombin FP 41
CCCCC1(C)OC(=O)C(=Cc2ccc(N(CC)CC)cc2)C(=O)O1 (stereo unspecified)	TPT1 inhibitor 92, Rpn11 inh active | caTPT1 confirm 167 | RNase T1 counter 155 | Rpn11 inh conf 92 | MMP-2 inh inactive | Thrombin FP 90
O=C(NCCCN1CCOCC1)c1onc(CSc2ccccn2)c1C(=O)NCCCN1CCOCC1	none
COc1ccccc1NS(=O)(=O)c1cc([N+](=O)[O-])ccc1N/N=C/c1c[nH]c2ccccc12	HNF4A DNA FP 72, TPT1 inhibitor 129, Rpn11 inh active | caTPT1 confirm 106 | RNase T1 counter 107 | Rpn11 inh conf inactive | MMP-2 inh inactive | Thrombin FP inactive
CN1/C(=C/C=C(/C#N)C(N)=O)C(C)(C)c2ccccc21	HNF4A DNA FP 36, TPT1 inhibitor 87, Rpn11 inh active | caTPT1 confirm 68 | RNase T1 counter 82 | Rpn11 inh conf inactive | MMP-2 inh inactive | Thrombin FP inactive

Source: PubChem
